Reference: ChEMBL document CHEMBL2034886, “Anticancer and radiosensitizing evaluation of some new pyranothiazole-Schiff bases bearing the biologically active sulfonamide moiety” (Eur J Med Chem, 2012)

System: MCF7
Experiment: Cytotoxicity against 8 Gy irradiated human MCF7 cells assessed as surviving fraction at 25 uM after 1 hr by clonogenic assay (reference value: 0.927 +/- 0.02)
Format: functional
Conditions: not given
Summary of the method: (§1)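 MCF7 cells were treated with compound at 10, 25, 50 or 100 combined with one 8 Gy dose of ¹³⁷Cs gamma radiation at 1 Gy/min. Surviving fraction was measured 1 h after irradiation and given as mean ± SE relative to control, analysed by one-way ANOVA. IC50 was derived by nonlinear regression curve fitting.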

`COc1ccc(C2C(C#N)=C(N)Oc3nc(Nc4ccc(S(N)(=O)=O)cc4)sc32)cc1` (stereo not drawn) was tested, and the Activity was 0.346 fraction (of 1).
For `COc1ccc(C2C(C#N)=C(/N=C/c3ccccc3Cl)Oc3nc(Nc4ccc(S(N)(=O)=O)cc4)sc32)cc1` (stereo not drawn), the Activity was 0.237 fraction (of 1).
For `COc1ccc(C2C(C#N)=C(/N=C/c3ccc(Cl)cc3)Oc3nc(Nc4ccc(S(N)(=O)=O)cc4)sc32)cc1` (stereo not drawn), the Activity was 0.217 fraction (of 1).
For `COc1ccc(C2C(C#N)=C(/N=C/c3cccc(Br)c3)Oc3nc(Nc4ccc(S(N)(=O)=O)cc4)sc32)cc1` (stereo not drawn), the Activity was 0.211 fraction (of 1).
With `COc1ccc(C2C(C#N)=C(/N=C/c3ccc([N+](=O)[O-])cc3)Oc3nc(Nc4ccc(S(N)(=O)=O)cc4)sc32)cc1` (stereo not drawn) the Activity was 0.201 fraction (of 1).

System: MCF7
Experiment: Cytotoxicity against 8 Gy irradiated human MCF7 cells after 1 hr by clonogenic assay
Format: functional, cell-based
Conditions: MCF7, light or radiation study
Summary of the method: as §1

Point of comparison: `COc1ccc(C2C(C#N)=C(/N=C/c3ccccc3Cl)Oc3nc(Nc4ccc(S(N)(=O)=O)cc4)sc32)cc1` (stereo not drawn), IC50 9.11 µM. Against it:
- COc1ccc(C2C(C#N)=C(N)Oc3nc(Nc4ccc(S(N)(=O)=O)cc4)sc32)cc1 (stereo not drawn) — 1.6-fold higher, 14.8 µM
- COc1ccc(C2C(C#N)=C(/N=C/c3ccc(Cl)cc3)Oc3nc(Nc4ccc(S(N)(=O)=O)cc4)sc32)cc1 (stereo not drawn) — within 1.5-fold, 8.72 µM
- COc1ccc(C2C(C#N)=C(/N=C/c3cccc(Br)c3)Oc3nc(Nc4ccc(S(N)(=O)=O)cc4)sc32)cc1 (stereo not drawn) — within 1.5-fold, 8.72 µM
- COc1ccc(C2C(C#N)=C(/N=C/c3ccc([N+](=O)[O-])cc3)Oc3nc(Nc4ccc(S(N)(=O)=O)cc4)sc32)cc1 (stereo not drawn) — within 1.5-fold, 7.55 µM

System: MCF7
Experiment: Cytotoxicity against 8 Gy irradiated human MCF7 cells assessed as surviving fraction at 100 uM after 1 hr by clonogenic assay (reference value: 0.927 +/- 0.02)
Format: functional
Conditions: not given
Summary of the method: as §1

In the case of `COc1ccc(C2C(C#N)=C(N)Oc3nc(Nc4ccc(S(N)(=O)=O)cc4)sc32)cc1` (stereo not drawn), the Activity is reported as 0.201 fraction (of control).
With `COc1ccc(C2C(C#N)=C(/N=C/c3ccccc3Cl)Oc3nc(Nc4ccc(S(N)(=O)=O)cc4)sc32)cc1` (stereo not drawn) the Activity was 0.119 fraction (of control).
With `COc1ccc(C2C(C#N)=C(/N=C/c3ccc(Cl)cc3)Oc3nc(Nc4ccc(S(N)(=O)=O)cc4)sc32)cc1` (stereo not drawn) the Activity was 0.201 fraction (of control).
In the case of `COc1ccc(C2C(C#N)=C(/N=C/c3cccc(Br)c3)Oc3nc(Nc4ccc(S(N)(=O)=O)cc4)sc32)cc1` (stereo not drawn), the Activity is reported as 0.235 fraction (of control).
For `COc1ccc(C2C(C#N)=C(/N=C/c3ccc([N+](=O)[O-])cc3)Oc3nc(Nc4ccc(S(N)(=O)=O)cc4)sc32)cc1` (stereo not drawn), the Activity was 0.13 fraction (of control).

System: MCF7
Experiment: Cytotoxicity against human MCF7 cells assessed as surviving fraction at 10 uM after 48 hrs by sulforhodamine B assay
Format: functional
Conditions: not given
Summary of the method: (§2)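 SRB assay on MCF7 breast cancer cells plated at 10^4 cells/well for 24 h before treatment. Compounds were dissolved in DMSO, diluted with saline and tested at 10, 25, 50 and 100 in triplicate wells for 48 h at 37 °C under 5% CO₂. Cells were fixed and stained 30 min with 0.4% SRB in 1% acetic acid, washed four times with acetic acid, and the dye was recovered in Tris-EDTA and read on an ELISA reader. IC50 was taken from the survival curve.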

Point of comparison: `COc1ccc(C2C(C#N)=C(/N=C/c3ccccc3Cl)Oc3nc(Nc4ccc(S(N)(=O)=O)cc4)sc32)cc1` (stereo not drawn), Activity 0.541 fraction. Against it:
- COc1ccc(C2C(C#N)=C(N)Oc3nc(Nc4ccc(S(N)(=O)=O)cc4)sc32)cc1 (stereo not drawn) — higher, 0.81 fraction
- COc1ccc(C2C(C#N)=C(/N=C/c3ccccc3)Oc3nc(Nc4ccc(S(N)(=O)=O)cc4)sc32)cc1 (stereo not drawn) — higher, 0.825 fraction
- COc1ccc(C2C(C#N)=C(/N=C/c3ccc(Cl)cc3)Oc3nc(Nc4ccc(S(N)(=O)=O)cc4)sc32)cc1 (stereo not drawn) — lower, 0.443 fraction
- COc1ccc(C2C(C#N)=C(/N=C/c3cccc(Br)c3)Oc3nc(Nc4ccc(S(N)(=O)=O)cc4)sc32)cc1 (stereo not drawn) — lower, 0.435 fraction
- COc1ccc(C2C(C#N)=C(/N=C/c3ccc([N+](=O)[O-])cc3)Oc3nc(Nc4ccc(S(N)(=O)=O)cc4)sc32)cc1 (stereo not drawn) — lower, 0.48 fraction

System: MCF7
Experiment: Cytotoxicity against 8 Gy irradiated human MCF7 cells assessed as surviving fraction at 10 uM after 1 hr by clonogenic assay (reference value: 0.927 +/- 0.02)
Format: functional
Conditions: not given
Summary of the method: as §1

In the case of `COc1ccc(C2C(C#N)=C(N)Oc3nc(Nc4ccc(S(N)(=O)=O)cc4)sc32)cc1` (stereo not drawn), the Activity is reported as 0.618 fraction (unitless).
`COc1ccc(C2C(C#N)=C(/N=C/c3ccccc3Cl)Oc3nc(Nc4ccc(S(N)(=O)=O)cc4)sc32)cc1` (stereo not drawn) was tested, and the Activity was 0.453 fraction (unitless).
For `COc1ccc(C2C(C#N)=C(/N=C/c3ccc(Cl)cc3)Oc3nc(Nc4ccc(S(N)(=O)=O)cc4)sc32)cc1` (stereo not drawn), the Activity was 0.311 fraction (unitless).
In the case of `COc1ccc(C2C(C#N)=C(/N=C/c3cccc(Br)c3)Oc3nc(Nc4ccc(S(N)(=O)=O)cc4)sc32)cc1` (stereo not drawn), the Activity is reported as 0.319 fraction (unitless).
In the case of `COc1ccc(C2C(C#N)=C(/N=C/c3ccc([N+](=O)[O-])cc3)Oc3nc(Nc4ccc(S(N)(=O)=O)cc4)sc32)cc1` (stereo not drawn), the Activity is reported as 0.403 fraction (unitless).

System: MCF7
Experiment: Cytotoxicity against human MCF7 cells assessed as surviving fraction at 25 uM after 48 hrs by sulforhodamine B assay
Format: functional
Conditions: not given
Summary of the method: as §2

Point of comparison: `COc1ccc(C2C(C#N)=C(/N=C/c3ccc(Cl)cc3)Oc3nc(Nc4ccc(S(N)(=O)=O)cc4)sc32)cc1` (stereo not drawn), Activity 25.1%. Against it:
- COc1ccc(C2C(C#N)=C(N)Oc3nc(Nc4ccc(S(N)(=O)=O)cc4)sc32)cc1 (stereo not drawn) — higher, 55%
- COc1ccc(C2C(C#N)=C(/N=C/c3ccccc3)Oc3nc(Nc4ccc(S(N)(=O)=O)cc4)sc32)cc1 (stereo not drawn) — higher, 66.8%
- COc1ccc(C2C(C#N)=C(/N=C/c3ccccc3Cl)Oc3nc(Nc4ccc(S(N)(=O)=O)cc4)sc32)cc1 (stereo not drawn) — higher, 32.3%
- COc1ccc(C2C(C#N)=C(/N=C/c3cccc(Br)c3)Oc3nc(Nc4ccc(S(N)(=O)=O)cc4)sc32)cc1 (stereo not drawn) — lower, 23.3%
- COc1ccc(C2C(C#N)=C(/N=C/c3ccc([N+](=O)[O-])cc3)Oc3nc(Nc4ccc(S(N)(=O)=O)cc4)sc32)cc1 (stereo not drawn) — higher, 32.7%

System: MCF7
Experiment: Cytotoxicity against human MCF7 cells assessed as surviving fraction at 100 uM after 48 hrs by sulforhodamine B assay
Format: functional
Conditions: not given
Summary of the method: as §2

Point of comparison: `COc1ccc(C2C(C#N)=C(/N=C/c3ccccc3Cl)Oc3nc(Nc4ccc(S(N)(=O)=O)cc4)sc32)cc1` (stereo not drawn), Activity 46%. Against it:
- COc1ccc(C2C(C#N)=C(N)Oc3nc(Nc4ccc(S(N)(=O)=O)cc4)sc32)cc1 (stereo not drawn) — lower, 35%
- COc1ccc(C2C(C#N)=C(/N=C/c3ccccc3)Oc3nc(Nc4ccc(S(N)(=O)=O)cc4)sc32)cc1 (stereo not drawn) — lower, 27.1%
- COc1ccc(C2C(C#N)=C(/N=C/c3ccc(Cl)cc3)Oc3nc(Nc4ccc(S(N)(=O)=O)cc4)sc32)cc1 (stereo not drawn) — lower, 29%
- COc1ccc(C2C(C#N)=C(/N=C/c3cccc(Br)c3)Oc3nc(Nc4ccc(S(N)(=O)=O)cc4)sc32)cc1 (stereo not drawn) — lower, 30.9%
- COc1ccc(C2C(C#N)=C(/N=C/c3ccc([N+](=O)[O-])cc3)Oc3nc(Nc4ccc(S(N)(=O)=O)cc4)sc32)cc1 (stereo not drawn) — lower, 38.1%

System: MCF7
Experiment: Cytotoxicity against human MCF7 cells after 48 hrs by sulforhodamine B assay
Format: functional, cell-based
Conditions: MCF7, 48 h
Summary of the method: as §2

Point of comparison: `COc1ccc(C2C(C#N)=C(/N=C/c3ccccc3Cl)Oc3nc(Nc4ccc(S(N)(=O)=O)cc4)sc32)cc1` (stereo not drawn), IC50 10.2 µM. Against it:
- COc1ccc(C2C(C#N)=C(N)Oc3nc(Nc4ccc(S(N)(=O)=O)cc4)sc32)cc1 (stereo not drawn) — 2.7-fold higher, 27.5 µM
- COc1ccc(C2C(C#N)=C(/N=C/c3ccccc3)Oc3nc(Nc4ccc(S(N)(=O)=O)cc4)sc32)cc1 (stereo not drawn) — 3.3-fold higher, 33.5 µM
- COc1ccc(C2C(C#N)=C(/N=C/c3ccc(Cl)cc3)Oc3nc(Nc4ccc(S(N)(=O)=O)cc4)sc32)cc1 (stereo not drawn) — within 1.5-fold, 9.55 µM
- COc1ccc(C2C(C#N)=C(/N=C/c3cccc(Br)c3)Oc3nc(Nc4ccc(S(N)(=O)=O)cc4)sc32)cc1 (stereo not drawn) — within 1.5-fold, 9.39 µM
- COc1ccc(C2C(C#N)=C(/N=C/c3ccc([N+](=O)[O-])cc3)Oc3nc(Nc4ccc(S(N)(=O)=O)cc4)sc32)cc1 (stereo not drawn) — within 1.5-fold, 9.7 µM

System: MCF7
Experiment: Cytotoxicity against 8 Gy irradiated human MCF7 cells assessed as surviving fraction at 50 uM after 1 hr by clonogenic assay (reference value: 0.927 +/- 0.02)
Format: functional
Conditions: not given
Summary of the method: as §1

Point of comparison: `COc1ccc(C2C(C#N)=C(/N=C/c3ccc([N+](=O)[O-])cc3)Oc3nc(Nc4ccc(S(N)(=O)=O)cc4)sc32)cc1` (stereo not drawn), Activity 0.1 fraction. Against it:
- COc1ccc(C2C(C#N)=C(N)Oc3nc(Nc4ccc(S(N)(=O)=O)cc4)sc32)cc1 (stereo not drawn) — higher, 0.171 fraction
- COc1ccc(C2C(C#N)=C(/N=C/c3ccccc3Cl)Oc3nc(Nc4ccc(S(N)(=O)=O)cc4)sc32)cc1 (stereo not drawn) — higher, 0.135 fraction
- COc1ccc(C2C(C#N)=C(/N=C/c3ccc(Cl)cc3)Oc3nc(Nc4ccc(S(N)(=O)=O)cc4)sc32)cc1 (stereo not drawn) — higher, 0.17 fraction
- COc1ccc(C2C(C#N)=C(/N=C/c3cccc(Br)c3)Oc3nc(Nc4ccc(S(N)(=O)=O)cc4)sc32)cc1 (stereo not drawn) — higher, 0.119 fraction

System: MCF7
Experiment: Cytotoxicity against human MCF7 cells assessed as surviving fraction at 50 uM after 48 hrs by sulforhodamine B assay
Format: functional
Set-up: unit not given here
Conditions: not given
Summary of the method: as §2

Point of comparison: `COc1ccc(C2C(C#N)=C(/N=C/c3ccc(Cl)cc3)Oc3nc(Nc4ccc(S(N)(=O)=O)cc4)sc32)cc1` (stereo not drawn), Activity 0.355. Against it:
- COc1ccc(C2C(C#N)=C(N)Oc3nc(Nc4ccc(S(N)(=O)=O)cc4)sc32)cc1 (stereo not drawn) — lower, 0.331
- COc1ccc(C2C(C#N)=C(/N=C/c3ccccc3)Oc3nc(Nc4ccc(S(N)(=O)=O)cc4)sc32)cc1 (stereo not drawn) — lower, 0.307
- COc1ccc(C2C(C#N)=C(/N=C/c3ccccc3Cl)Oc3nc(Nc4ccc(S(N)(=O)=O)cc4)sc32)cc1 (stereo not drawn) — higher, 0.36
- COc1ccc(C2C(C#N)=C(/N=C/c3cccc(Br)c3)Oc3nc(Nc4ccc(S(N)(=O)=O)cc4)sc32)cc1 (stereo not drawn) — higher, 0.371
- COc1ccc(C2C(C#N)=C(/N=C/c3ccc([N+](=O)[O-])cc3)Oc3nc(Nc4ccc(S(N)(=O)=O)cc4)sc32)cc1 (stereo not drawn) — lower, 0.313

System: MCF7
Experiment: Ratio of doxorubicin IC50 to compound IC50 for human MCF7 cells
Format: functional
Conditions: not given

Point of comparison: `COc1ccc(C2C(C#N)=C(/N=C/c3ccc([N+](=O)[O-])cc3)Oc3nc(Nc4ccc(S(N)(=O)=O)cc4)sc32)cc1` (stereo not drawn), “Ratio IC50” value 3.3. Against it:
- COc1ccc(C2C(C#N)=C(/N=C/c3ccccc3Cl)Oc3nc(Nc4ccc(S(N)(=O)=O)cc4)sc32)cc1 (stereo not drawn) — lower, 3.1
- COc1ccc(C2C(C#N)=C(/N=C/c3cccc(Br)c3)Oc3nc(Nc4ccc(S(N)(=O)=O)cc4)sc32)cc1 (stereo not drawn) — higher, 3.4
